Assays:
[1] = format: in vivo, rat; settings: 4 h after oral DFP-11207 53.4 mg/kg
Summary of the method: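 AZ521 xenograft-bearing nude rats received 53.4 mg/kg (75 μmol/kg) test compound orally and were killed at 1, 2, 4, 8 and 12 h. Serum, small intestine and tumour were taken. Tissues were homogenised in 10 mM potassium phosphate-buffered saline (pH 7.2) and spun at 9,000× g for 30 min. Supernatants were extracted with 4 volumes of ethyl acetate, dried at 40°C, redissolved, and assayed for CTA and 5-FU by HPLC.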

CoLo320DM cells = format: cell-based, human; settings: 1-100 µM, 1 µM [6-3H] 5-FU, 37°C, 45 min
Summary of the method: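 CoLo320DM cells in RPMI-1640 were incubated at 37°C for 45 min with 1 μM [6-3H]5-FU (37 kBq), alone or with 1–100 μM test compound or CTA. Acid was added and the mixture centrifuged. The neutralised acid-soluble fraction was run on silica TLC and the FUMP spot counted. RNA-incorporated label in the precipitate was extracted by the Schneider method. Results are means of duplicate assays.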

[2] = target: T1, orotate phosphoribosyltransferase (OPRT) (Homo sapiens, UniProt P11172); settings: cited from earlier work
T1 sequence (P11172 1-480): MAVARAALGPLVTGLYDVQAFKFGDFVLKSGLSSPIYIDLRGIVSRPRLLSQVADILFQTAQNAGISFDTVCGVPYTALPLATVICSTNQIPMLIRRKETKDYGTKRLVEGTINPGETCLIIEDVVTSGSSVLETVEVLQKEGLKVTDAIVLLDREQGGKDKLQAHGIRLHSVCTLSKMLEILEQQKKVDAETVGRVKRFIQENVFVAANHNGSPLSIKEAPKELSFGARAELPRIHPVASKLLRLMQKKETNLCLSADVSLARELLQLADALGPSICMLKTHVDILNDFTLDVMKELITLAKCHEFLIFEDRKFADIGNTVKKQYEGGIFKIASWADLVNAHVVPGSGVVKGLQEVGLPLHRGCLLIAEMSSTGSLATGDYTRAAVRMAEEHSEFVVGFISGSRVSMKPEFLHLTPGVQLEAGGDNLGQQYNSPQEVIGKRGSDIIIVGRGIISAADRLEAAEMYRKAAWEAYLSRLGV

[3] = format: in vitro ADME; settings: rat serum, liver and small intestine homogenates
Summary of the method: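 Test compound (1 mM) was incubated at 37°C with rat serum or 20% (w/v) liver or small-intestine homogenates for 10, 20, 30 and 60 min. Reactions were stopped with 10% TCA and spun at 3,000× g for 10 min. Supernatants were neutralised with 2 M KOH, and EM-FU, CDHP, CTA and 5-FU were measured by HPLC. Results are means of duplicate assays.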

[4] = Conversion of EM-FU to 5-FU by rat liver microsomes; format: in vitro ADME; settings: 1 mM, 60 min
Summary of the method: (§1)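 EM-FU (1 mM) was incubated for 60 min with liver microsomes (0.85 mg protein) from each species, with tegafur as positive control. 5-FU formed was quantified by HPLC. Assays were run in triplicate and reported as mean ± SD.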

[5] = Conversion of EM-FU to 5-FU by monkey liver microsomes; format: in vitro ADME; settings: 1 mM, 60 min
Summary of the method: as §1

[6] = Conversion of EM-FU to 5-FU by human liver microsomes; format: in vitro ADME; settings: 1 mM, 60 min
Summary of the method: as §1

[7] = Conversion of EM-FU to 5-FU by dog liver microsomes; format: in vitro ADME; settings: 1 mM, 60 min
Summary of the method: as §1

[8] = test system: CYP1A2, CYP2A6, CYP2E1, CYP3A4; format: in vitro ADME; settings: 100 µM inhibitor; EM-FU 1 mM; human liver microsomes

O=c1[nH]cc(F)c(=O)[nH]1 [5-FU, 5-Fluorouracil]
5-FU level in small intestine compared with CTA [1]: almost equal level | 5-FU levels in blood and tumor compared with CTA [1]: much higher than CTA

O=C(O)c1cc(O)nc(O)c1 [CTA, citrazinic acid]
Inhibition of incorporation of 5-FU into RNA (CoLo320DM cells): did not inhibit | Inhibition of intracellular phosphorylation of 5-FU (CoLo320DM cells): did not inhibit | Inhibition of OPRT activity (5-FU phosphorylation) in cell-free tumor extract [2]: strongly inhibit

CCOCn1cc(F)c(=O)[nH]c1=O [EM-FU, 1-ethoxymethyl-5-fluorouracil]
Production of 5-FU from EM-FU by this enzymatic reaction [3]: not produced | Conversion rate of EM-FU to 5-FU [4]: 30 to 60 pmol/min/mg | Conversion rate of EM-FU to 5-FU [5]: 30 to 60 pmol/min/mg | Conversion rate of EM-FU to 5-FU [6]: 30 to 60 pmol/min/mg | Conversion rate of EM-FU to 5-FU [7]: lowest conversion rate

O=c1ccc2ccccc2o1 [coumarin]
Inhibition of the conversion of EM-FU to 5-FU [8]: strongly inhibited

O=[N+]([O-])c1ccc(O)cc1 [p-nitrophenol]
Inhibition of the conversion of EM-FU to 5-FU [8]: strongly inhibited

O=c1cc(-c2ccccc2)oc2c1ccc1ccccc12 [α-naphthoflavone]
Inhibition of the conversion of EM-FU to 5-FU [8]: strongly inhibited

toleandomycin
Inhibition of the conversion of EM-FU to 5-FU [8]: strongly inhibited
